Experimental data: ChEMBL document CHEMBL1148788 (J Med Chem, 2007)
Calls of active or inactive are those of the source. The calls are words filed in the database; no cut-off is given here.

Assays:
[1] = Displacement of [3H]methyllycaconitine from chimeric alpha-7nAChR D197A mutant/5HT3A receptor in tsA201 cells; assay type: cell-based, Homo sapiens
Outline: (§1)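 tsA-201 cells transiently transfected with 4 µg WT or mutant α7/5-HT3A chimera and assayed 2 days later. Membranes washed twice at 50000g in 50 mM Tris-HCl pH 7.2. Incubated with 0.5 nM [3H]MLA and compound for 2.5 h at room temperature with shaking; nonspecific binding with 5 mM (S)-nicotine. PEI-soaked GF/C filtration, scintillation counting. Ki derived; duplicate, 3–7 experiments.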

tsA201 [2] = experiment: Displacement of [3H]methyllycaconitine from chimeric alpha-7nAChR W55A/Y195A mutant /5HT3A receptor in tsA201 cells; assay type: cell-based; conditions: Homo sapiens; outline: as §1
[3] = Displacement of [3H]methyllycaconitine from chimeric alpha-7nAChR K145R mutant /5HT3A receptor in tsA201 cells; assay type: cell-based, Homo sapiens; outline: as §1
[4] = target: Neuronal acetylcholine receptor; alpha4/beta2 (Rattus norvegicus, UniProt P09483+P12390); experiment: Displacement of [3H]epibatidine from rat recombinant alpha-4-beta-2 nAChR in HEK293 cell line; assay type: cell-based; conditions: for pKi: hek293
Chain of Neuronal acetylcholine receptor; alpha4/beta2 (P09483 whole entry): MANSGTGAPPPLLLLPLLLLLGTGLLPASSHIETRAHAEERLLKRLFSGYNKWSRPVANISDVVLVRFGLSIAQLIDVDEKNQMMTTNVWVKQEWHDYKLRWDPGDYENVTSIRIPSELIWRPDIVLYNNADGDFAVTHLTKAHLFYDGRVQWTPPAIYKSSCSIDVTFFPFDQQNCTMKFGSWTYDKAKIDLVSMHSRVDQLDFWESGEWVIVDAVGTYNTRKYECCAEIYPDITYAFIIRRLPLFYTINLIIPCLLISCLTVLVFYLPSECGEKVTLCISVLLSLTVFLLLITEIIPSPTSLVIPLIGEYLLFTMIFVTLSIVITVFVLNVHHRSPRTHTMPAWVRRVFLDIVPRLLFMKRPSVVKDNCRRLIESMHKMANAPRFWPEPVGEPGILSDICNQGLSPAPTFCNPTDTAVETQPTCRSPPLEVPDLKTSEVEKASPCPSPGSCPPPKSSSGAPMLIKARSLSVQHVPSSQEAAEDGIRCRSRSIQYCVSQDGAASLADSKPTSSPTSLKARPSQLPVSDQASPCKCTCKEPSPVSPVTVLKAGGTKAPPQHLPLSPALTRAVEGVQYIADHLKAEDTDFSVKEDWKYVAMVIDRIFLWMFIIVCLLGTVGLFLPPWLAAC
Chain of Neuronal acetylcholine receptor; alpha4/beta2 (P12390 whole entry): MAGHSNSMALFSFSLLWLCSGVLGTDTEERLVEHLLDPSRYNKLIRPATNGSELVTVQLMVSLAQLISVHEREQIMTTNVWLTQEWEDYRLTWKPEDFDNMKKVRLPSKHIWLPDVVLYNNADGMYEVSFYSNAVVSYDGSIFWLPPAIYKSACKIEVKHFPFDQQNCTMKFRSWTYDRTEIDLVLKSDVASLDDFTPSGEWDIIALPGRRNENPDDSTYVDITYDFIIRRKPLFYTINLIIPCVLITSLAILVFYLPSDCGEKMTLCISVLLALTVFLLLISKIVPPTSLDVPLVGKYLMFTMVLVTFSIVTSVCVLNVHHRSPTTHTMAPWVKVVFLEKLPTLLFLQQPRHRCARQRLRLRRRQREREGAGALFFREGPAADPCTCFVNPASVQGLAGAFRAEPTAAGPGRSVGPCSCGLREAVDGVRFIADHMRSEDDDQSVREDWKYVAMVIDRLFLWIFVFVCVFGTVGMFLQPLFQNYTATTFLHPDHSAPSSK

[5] = target: T1, Neuronal acetylcholine receptor; alpha3/beta4 (Rattus norvegicus, UniProt P04757+P12392); experiment: Displacement of [3H]epibatidine from recombinant rat alpha-3-beta-4 nAChr in HEK293 cell line; assay type: cell-based; conditions: for pKi: hek293
T1 sequence (P04757 whole entry): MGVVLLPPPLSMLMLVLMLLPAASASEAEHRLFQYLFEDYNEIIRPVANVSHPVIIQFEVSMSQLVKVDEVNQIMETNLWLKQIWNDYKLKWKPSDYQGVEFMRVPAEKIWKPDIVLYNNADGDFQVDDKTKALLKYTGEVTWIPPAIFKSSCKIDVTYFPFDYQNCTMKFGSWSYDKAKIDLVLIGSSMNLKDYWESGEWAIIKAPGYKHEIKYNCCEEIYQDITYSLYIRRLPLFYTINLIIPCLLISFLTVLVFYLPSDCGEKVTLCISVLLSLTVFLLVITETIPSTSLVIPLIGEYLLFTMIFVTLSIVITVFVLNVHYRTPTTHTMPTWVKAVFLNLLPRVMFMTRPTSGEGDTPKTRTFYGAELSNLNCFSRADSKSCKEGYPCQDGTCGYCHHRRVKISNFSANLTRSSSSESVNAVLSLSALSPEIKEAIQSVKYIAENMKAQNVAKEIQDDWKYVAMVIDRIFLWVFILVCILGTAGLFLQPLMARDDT
T1 sequence (P12392 whole entry): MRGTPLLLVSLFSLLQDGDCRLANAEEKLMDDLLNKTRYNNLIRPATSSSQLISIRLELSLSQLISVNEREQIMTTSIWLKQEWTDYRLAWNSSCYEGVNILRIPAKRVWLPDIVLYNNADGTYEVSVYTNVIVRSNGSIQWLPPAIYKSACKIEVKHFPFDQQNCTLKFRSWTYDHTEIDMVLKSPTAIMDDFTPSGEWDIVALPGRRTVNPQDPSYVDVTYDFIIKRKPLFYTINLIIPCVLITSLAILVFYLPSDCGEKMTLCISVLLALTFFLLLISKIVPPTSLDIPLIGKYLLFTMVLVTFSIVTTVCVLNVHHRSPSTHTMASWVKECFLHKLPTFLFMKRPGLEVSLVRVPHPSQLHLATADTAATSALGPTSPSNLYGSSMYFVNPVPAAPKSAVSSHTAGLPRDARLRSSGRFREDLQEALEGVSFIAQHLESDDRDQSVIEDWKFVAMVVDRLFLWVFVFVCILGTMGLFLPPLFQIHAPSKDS

[6] = target: Neuronal acetylcholine receptor; alpha4/beta4 (Rattus norvegicus, UniProt P09483+P12392); experiment: Displacement of [3H]epibatidine from recombinant rat alpha-4-beta-4 nAChr in HEK293 cell line; assay type: cell-based; conditions: for pKi: hek293
Chain of Neuronal acetylcholine receptor; alpha4/beta4 (P09483 whole entry): as the sequence (P09483 whole entry) above
Chain of Neuronal acetylcholine receptor; alpha4/beta4 (P12392 whole entry): as the sequence (P12392 whole entry) above

[7] = target: T2, Neuronal acetylcholine receptor subunit alpha-7 (Homo sapiens, UniProt P36544); experiment: Displacement of [3H]methyllycaconitine from human alpha-7 in tsA201 cells coexpressed with 5HT3A receptor; assay type: cell-based
Target sequence in this assay (P36544 whole entry): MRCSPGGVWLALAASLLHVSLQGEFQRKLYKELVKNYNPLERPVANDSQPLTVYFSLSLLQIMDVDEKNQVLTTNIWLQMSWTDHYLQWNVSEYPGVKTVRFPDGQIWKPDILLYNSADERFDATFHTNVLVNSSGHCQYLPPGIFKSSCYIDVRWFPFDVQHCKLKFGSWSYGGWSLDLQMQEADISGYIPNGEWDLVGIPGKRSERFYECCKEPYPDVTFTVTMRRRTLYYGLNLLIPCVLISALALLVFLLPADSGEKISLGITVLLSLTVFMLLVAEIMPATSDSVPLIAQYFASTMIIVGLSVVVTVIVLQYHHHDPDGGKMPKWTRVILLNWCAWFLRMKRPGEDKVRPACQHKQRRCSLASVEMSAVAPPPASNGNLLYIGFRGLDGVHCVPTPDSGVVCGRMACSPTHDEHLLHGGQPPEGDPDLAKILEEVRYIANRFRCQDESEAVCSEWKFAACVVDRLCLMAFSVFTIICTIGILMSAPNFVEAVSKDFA

[8] = target: T2, Neuronal acetylcholine receptor subunit alpha-7; experiment: Displacement of [3H]methyllycaconitine from alpha7 nAChR in tsA201 cells co-expressed with Ric3; assay type: cell-based
Target sequence in this assay (P36544 whole entry): as above

[9] = target: T3, 5-hydroxytryptamine receptor 3A (Homo sapiens, UniProt P46098); experiment: Displacement of [3H]GR65630 from human 5HT3A receptor in HEK293 cells; assay type: cell-based
T3 sequence (P46098 whole entry): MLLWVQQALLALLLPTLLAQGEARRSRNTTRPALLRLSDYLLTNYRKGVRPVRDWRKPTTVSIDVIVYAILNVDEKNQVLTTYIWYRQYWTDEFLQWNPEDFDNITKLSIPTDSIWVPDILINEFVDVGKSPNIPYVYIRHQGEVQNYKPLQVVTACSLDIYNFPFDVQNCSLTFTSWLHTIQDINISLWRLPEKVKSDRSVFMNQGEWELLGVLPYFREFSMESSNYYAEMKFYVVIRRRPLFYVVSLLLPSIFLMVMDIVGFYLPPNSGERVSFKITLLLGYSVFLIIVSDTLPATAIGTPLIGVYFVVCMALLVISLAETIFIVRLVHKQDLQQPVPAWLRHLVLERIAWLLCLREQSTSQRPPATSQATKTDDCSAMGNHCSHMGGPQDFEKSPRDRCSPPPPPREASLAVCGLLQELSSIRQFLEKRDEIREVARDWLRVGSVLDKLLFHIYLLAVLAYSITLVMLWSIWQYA

[10] = target: T2, Neuronal acetylcholine receptor subunit alpha-7; experiment: Antagonist activity at human alpha-7 nAChR in tsA201 cells coexpressed with Ric3 by FMP assay; assay type: functional, cell-based
Target sequence in this assay (P36544 whole entry): as the sequence (P36544 whole entry) above

[11] = target: T1, Neuronal acetylcholine receptor; alpha3/beta4; experiment: Antagonist activity at rat alpha3beta4 nAChR expressed in HEK293 cells by FMP assay; assay type: functional, cell-based, Homo sapiens; conditions: for pIC50: hek293; for IC50: read-out: IC50
[12] = target: T3, 5-hydroxytryptamine receptor 3A; experiment: Antagonist activity at human 5HT3A receptor expressed in HEK293 cells by FMP assay; assay type: functional, cell-based
cells = assay type: functional, cell-based; conditions: Homo sapiens, HEK293
[13] = target: T4, Glycine receptor subunit alpha-1 (Homo sapiens, UniProt P23415); experiment: Antagonist activity at human glycine alpha-1 receptor in HEK293 cells by FMP assay; assay type: functional, cell-based; conditions: for pIC50: hek293
T4 sequence (P23415 whole entry): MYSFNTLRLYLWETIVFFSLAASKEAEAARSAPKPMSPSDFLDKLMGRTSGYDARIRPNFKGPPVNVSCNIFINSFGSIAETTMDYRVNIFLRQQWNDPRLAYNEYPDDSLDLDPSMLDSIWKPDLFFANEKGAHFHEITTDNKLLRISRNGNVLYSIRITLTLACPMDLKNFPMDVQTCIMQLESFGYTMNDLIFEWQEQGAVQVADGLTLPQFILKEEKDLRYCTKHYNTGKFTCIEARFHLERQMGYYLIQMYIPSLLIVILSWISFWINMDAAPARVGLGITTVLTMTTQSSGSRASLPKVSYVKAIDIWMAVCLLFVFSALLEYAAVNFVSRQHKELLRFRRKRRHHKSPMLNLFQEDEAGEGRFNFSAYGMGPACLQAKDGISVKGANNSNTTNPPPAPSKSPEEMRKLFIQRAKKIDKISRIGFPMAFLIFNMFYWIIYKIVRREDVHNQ

[14] = target: T2, Neuronal acetylcholine receptor subunit alpha-7; experiment: Displacement of [3H]methyllycaconitine from chimeric alpha7nAChR/5HT3A in tsA201 cells; assay type: cell-based
Target sequence in this assay (P36544 23-502 limits assumed): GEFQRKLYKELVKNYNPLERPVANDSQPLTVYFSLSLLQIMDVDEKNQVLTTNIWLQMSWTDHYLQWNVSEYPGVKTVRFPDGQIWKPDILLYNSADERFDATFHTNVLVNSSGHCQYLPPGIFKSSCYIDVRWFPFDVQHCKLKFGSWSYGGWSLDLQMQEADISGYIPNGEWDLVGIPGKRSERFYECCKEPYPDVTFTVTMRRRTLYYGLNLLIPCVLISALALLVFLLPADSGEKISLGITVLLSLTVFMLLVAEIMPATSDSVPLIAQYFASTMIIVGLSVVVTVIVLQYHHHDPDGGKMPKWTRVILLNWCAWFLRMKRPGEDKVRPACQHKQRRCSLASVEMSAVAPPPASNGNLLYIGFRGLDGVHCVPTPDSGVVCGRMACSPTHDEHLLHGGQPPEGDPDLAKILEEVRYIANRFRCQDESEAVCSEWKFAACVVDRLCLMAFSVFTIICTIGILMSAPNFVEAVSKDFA

[15] = Displacement of [3H]methyllycaconitine from chimeric alpha-7nAChR W55A mutant /5HT3A receptor in tsA201 cells; assay type: cell-based, Homo sapiens; outline: as §1
[16] = Displacement of [3H]methyllycaconitine from chimeric alpha7nAChR W55Y mutant/5HT3A receptor in tsA201 cells; assay type: cell-based, Homo sapiens; outline: as §1
[17] = Displacement of [3H]methyllycaconitine from chimeric alpha7nAChR R79A mutant/5HT3A receptor R79A mutant in tsA201 cells; assay type: cell-based, Homo sapiens; outline: as §1
tsA201 [18] = experiment: Displacement of [3H]methyllycaconitine from chimeric alpha-7nAChR Y93A mutant/5HT3A receptor in tsA201 cells; assay type: cell-based; conditions: Homo sapiens; outline: as §1
[19] = Displacement of [3H]methyllycaconitine from chimeric alpha-7nAChR N107A mutant/5HT3A receptor in tsA201 cells; assay type: cell-based, Homo sapiens; outline: as §1
[20] = Displacement of [3H]methyllycaconitine from chimeric alpha7nAChR K145A mutant/5HT3A receptor in tsA201 cells; assay type: cell-based, Homo sapiens; outline: as §1
[21] = Displacement of [3H]methyllycaconitine from chimeric alpha-7nAChR S148A mutant /5HT3A receptor in tsA201 cells; assay type: cell-based, Homo sapiens; outline: as §1
tsA201 [22] = experiment: Displacement of [3H]methyllycaconitine from chimeric alpha-7nAChR W149A mutant/5HT3A receptor in tsA201 cells; assay type: cell-based; conditions: Homo sapiens; outline: as §1
tsA201 [23] = experiment: Displacement of [3H]methyllycaconitine from chimeric alpha-7nAChR W149Y mutant/5HT3A receptor W149Y mutant in tsA201 cells; assay type: cell-based; conditions: Homo sapiens; outline: as §1
[24] = Displacement of [3H]methyllycaconitine from chimeric alpha-7nAChR S150A mutant/5HT3A receptor in tsA201 cells; assay type: cell-based, Homo sapiens; outline: as §1
[25] = Displacement of [3H]methyllycaconitine from chimeric alpha-7nAChR Y168A mutant/5HT3A receptor in tsA201 cells; assay type: cell-based, Homo sapiens; outline: as §1
tsA201 [26] = experiment: Displacement of [3H]methyllycaconitine from chimeric alpha-7nAChR Y188A mutant/5-HT3A receptor in tsA201 cells; assay type: cell-based; conditions: Homo sapiens; outline: as §1
[27] = Displacement of [3H]methyllycaconitine from chimeric alpha7nAChR Y195A mutant/5HT3A receptor in tsA201 cells; assay type: cell-based, Homo sapiens; outline: as §1
[28] = Displacement of [3H]methyllycaconitine from chimeric alpha-7nAChR Y195F mutant/5HT3A receptor in tsA201 cells; assay type: cell-based, Homo sapiens; outline: as §1

Structure (SMILES): C[N+](C)(C)Cc1c2n(c3ccccc13)Cc1c(C[N+](C)(C)C)c3ccccc3n1C2.[I-].[I-]
- Ki [1]: 6.3 µM
- pKi [1]: 5.2
- Activity (tsA201 [2]): inactive
- Ki [3]: 5.2 µM
- pKi [3]: 5.28
- Ki [4]: > 100 µM
- Ki ([4]; read-out: Ki): > 100 µM
- Ki [5]: > 100 µM
- pKi [5]: < 4
- Ki [6]: > 100 µM
- pKi [6]: < 4
- Ki ([7]; read-out: Ki): 2.4 µM
- Ki ([7]; read-out: pKi (converted)): 2.51 µM
- Ki ([8]; read-out: Ki): 1.3 µM
- Ki ([8]; read-out: pKi (converted)): 1.26 µM
- Ki [9]: > 100 µM
- pKi ([9]; hek293): < 4
- IC50 ([10]; read-out: IC50): 30 µM
- IC50 ([10]; read-out: pIC50 (converted)): 100 µM
- pIC50 [11]: < 4
- IC50 [11]: > 100 µM
- pIC50 ([12]; hek293): < 4
- IC50 ([12]; read-out: IC50): > 100 µM
- IC50 (cells; read-out: IC50): > 100 µM
- IC50 (cells; read-out: pIC50 (converted)): > 100 µM
- IC50 [13]: > 100 µM
- pIC50 [13]: < 4
- Ki [14]: 4.42 µM
- pKi [14]: 5.35
- Ki [15]: 1.1 µM
- pKi [15]: 5.94
- Ki [16]: 2.4 µM
- pKi [16]: 5.61
- Ki [17]: 7.6 µM
- pKi [17]: 5.12
- Activity (tsA201 [18]): inactive
- Ki [19]: 15 µM
- pKi [19]: 4.82
- Ki [20]: 7.2 µM
- pKi [20]: 5.14
- Ki [21]: 0.43 µM
- pKi [21]: 6.37
- Activity (tsA201 [22]): inactive
- Activity (tsA201 [23]): inactive
- Ki [24]: 6 µM
- pKi [24]: 5.22
- Ki [25]: 5.1 µM
- pKi [25]: 5.29
- Activity (tsA201 [26]): inactive
- Ki [27]: 22 µM
- pKi [27]: 4.66
- Ki [28]: 8.3 µM
- pKi [28]: 5.08

Structure (SMILES): OC/C=C1/C[N+]2(C3C=CCCC3)CC[C@@H]3[C@@H]4/C(=C\N5c6ccccc6[C@@]67CC[N+]8(C9C=CCCC9)CC9=CCO[C@H]([C@@H]([C@H]56)[C@H]9C[C@@H]78)N4c4ccccc4)[C@H]1C[C@@H]32.[Br-].[Br-] (some centres undefined)
- pKi [4]: < 4
- Ki ([4]; read-out: Ki): > 100 µM
- Ki [5]: 100 µM
- Ki [6]: > 100 µM
- pKi [6]: < 4
- Ki ([7]; read-out: Ki): 0.36 µM
- Ki ([7]; read-out: pKi (converted)): 0.316 µM
- Ki ([8]; read-out: Ki): 0.23 µM
- Ki ([8]; read-out: pKi (converted)): 0.251 µM
- Ki [9]: 40 µM
- IC50 ([10]; read-out: IC50): 2.3 µM
- IC50 ([10]; read-out: pIC50 (converted)): 2.34 µM
- IC50 [11]: 30 µM
- IC50 ([12]; read-out: IC50): 30 µM
- IC50 (cells; read-out: IC50): > 100 µM
- IC50 (cells; read-out: pIC50 (converted)): > 100 µM
- IC50 [13]: > 100 µM
- pIC50 [13]: < 4

Structure (SMILES): C1=C2CN3CC[C@@H]4[C@@H]5[C@H]([C@@H](OC1)N1c6ccccc6[C@@]67CCN8CC9=CCO[C@H]([C@@H]([C@H]16)[C@H]9C[C@H]87)N5c1ccccc1)[C@H]2C[C@@H]43
- pKi [4]: < 4
- Ki ([4]; read-out: Ki): > 100 µM
- Ki [5]: 30 µM
- Ki [6]: > 100 µM
- pKi [6]: < 4
- Ki ([7]; read-out: Ki): 1.1 µM
- Ki ([8]; read-out: Ki): 1.1 µM
- Ki ([8]; read-out: pKi (converted)): 1 µM
- Ki [9]: 3.1 µM
- IC50 ([10]; read-out: IC50): 1.6 µM
- IC50 ([10]; read-out: pIC50 (converted)): 1.58 µM
- IC50 [11]: 11 µM
- IC50 ([12]; read-out: IC50): 11 µM
- IC50 ([12]; read-out: pIC50 (converted)): 12.6 µM
- IC50 (cells; read-out: IC50): > 100 µM
- IC50 (cells; read-out: pIC50 (converted)): > 100 µM
- IC50 [13]: > 100 µM
- pIC50 [13]: < 4

Structure (SMILES): COc1ccc(C[N+]23CC[C@@H]4[C@@H]5[C@@H]6[C@@H](OCC=C(C2)[C@@H]6C[C@@H]43)N2c3ccccc3[C@@]34CC[N+]6(Cc7ccc(OC)c(OC)c7)CC7=CCO[C@H]([C@@H]([C@H]23)[C@H]7C[C@@H]46)N5c2ccccc2)cc1OC.[Cl-].[Cl-] (some centres undefined)
- pKi [4]: < 4
- Ki ([4]; read-out: Ki): > 100 µM
- Ki [5]: > 100 µM
- pKi [5]: < 4
- Ki [6]: > 100 µM
- pKi [6]: < 4
- Ki ([7]; read-out: Ki): 0.13 µM
- Ki ([7]; read-out: pKi (converted)): 0.126 µM
- Ki ([8]; read-out: Ki): 0.059 µM
- Ki ([8]; read-out: pKi (converted)): 0.0631 µM
- Ki [9]: 28 µM
- IC50 ([10]; read-out: IC50): 1.3 µM
- IC50 ([10]; read-out: pIC50 (converted)): 1.32 µM
- pIC50 [11]: < 4
- IC50 [11]: > 100 µM
- IC50 ([12]; read-out: IC50): 30 µM
- IC50 (cells; read-out: IC50): > 100 µM
- IC50 (cells; read-out: pIC50 (converted)): > 100 µM
- IC50 [13]: > 100 µM
- pIC50 [13]: < 4
